Measurements published in ChEMBL document CHEMBL1150072, “Two new bioactive monotetrahydrofuran Annonaceous acetogenins from the bark of Xylopia aromatica” (J Nat Prod, 1994).
Values after ≈ are worked out from the molar mass of the structure shown.

Assays:
[1] = Toxicity in brine shrimp; format: organism-based; settings: artemia, in vivo
A549 = experiment: Cytotoxicity against human A549 cells after 7 days by MTT assay; format: functional; settings: A549, 168 h, read-out: ED50 (the source's name)
Outline: (§1)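 Seven-day MTT assay of each compound against the human solid tumour lines A-549 (lung carcinoma), MCF-7 (breast carcinoma) and HT-29 (colon adenocarcinoma), run at a cell culture core laboratory. Adriamycin served as the positive control. Values from separate runs of the cell culture assay were reported apart.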

HT-29 = experiment: Cytotoxicity against human HT-29 cells after 7 days by MTT assay; format: functional; settings: HT-29, 168 h, read-out: ED50 (the source's name); outline: as §1
MCF7 = experiment: Cytotoxicity against human MCF7 cells after 7 days by MTT assay; format: functional; settings: MCF7, 168 h, read-out: ED50 (the source's name); outline: as §1

Compound	LC50 [1]	EC50 (A549)	EC50 (HT-29)	EC50 (MCF7)
CCCCCCCCCC/C=C\CC[C@@H](O)[C@H]1CC[C@H]([C@H](O)CCCCC(O)CCCCC[C@@H](O)CC2=C[C@H](C)OC2=O)O1 (stereo not given in full) [XYLOMATENIN]	770 ng/mL (≈ 1.24 µM)	< 1 ng/mL	< 1 ng/mL	631 ng/mL (≈ 1.01 µM)
CCCCCCCCCC/C=C\CC[C@@H](O)[C@H]1CC[C@H]([C@H](O)CCCCCCC(O)CCC[C@@H](O)CC2=C[C@H](C)OC2=O)O1 (stereo not given in full) [XYLOPIEN]	871 ng/mL (≈ 1.4 µM)	3.64 ng/mL (≈ 0.00584 µM)	7.26 ng/mL (≈ 0.0117 µM)	7.11 ng/mL (≈ 0.0114 µM)
COc1cccc2c1C(=O)c1c(O)c3c(c(O)c1C2=O)C[C@@](O)(C(=O)CO)C[C@@H]3O[C@H]1C[C@H](N)[C@H](O)[C@H](C)O1 [DOXORUBICIN]		1.1 ng/mL (≈ 0.00202 µM)	2.7 ng/mL (≈ 0.00497 µM)	
